Only a selection was taken, and hits are over-represented in it overall.
HSF1 inhib – HSF1 inhibitors in luciferase reporter cells, primary screen, cell-based, NIH3T3, luminescence | NIH3T3-HGL HSE-luciferase, MG132-induced, luminescence 8 h; stronger effect = lower value | 300,000 compounds, 0.77% hits | activity change, negative = inhibition, % at 7.5 µM (by protocol);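 active means more than half of replicate wells show activity change below -50%, luminescence cut by over half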;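 further: luciferase reports HSF-1 transcriptional activity via heat shock element; 0% = median of DMSO wells and -100% = zero luminescence signal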
Lmaj promast – Leishmania major promastigote growth inhibition, primary screen. Leishmania major promastigotes, resazurin fluorescence viability. inhibition, % at 10 µM. 200,000 compounds, 9% hits; in the data active means inhibition above about 50%;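 further: promastigotes grown with compound for 44 hours at 28 °C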
Hsp70 act – Hsp70 transcriptional activators, primary screen, cell-based, HeLa, Hsp70 promoter luciferase, luminescence, 10 µM; HeLa Hsp70 promoter luciferase reporter; scaled: vehicle 0, proteasome-inhibitor control 100%; activation, % at 10 µM; 200,000 compounds, 0.04% hits; AID 1203, 2008;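 active means activation above the mean across all tested compounds plus 3 SD, cutoff set per campaign, cut at about 5.5% in these data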;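 further: 100% = MG132 at 30 µM as the positive control and 0% = DMSO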
T cruzi repl – inhibitors of intracellular T. cruzi growth, primary screen, luminescence, NIH3T3 host cells. T. cruzi beta-gal in NIH3T3, 90 h. inhibition, % (test concentration not listed). 300,000 compounds, 1.4% hits;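 active means mean inhibition across valid replicates above about 55%, limit read from the data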;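 further: signal also drops with host cell toxicity which is not excluded here; 0% = plate median of DMSO wells and 100% = zero luminescence signal; higher percent means less beta-gal luminescence so fewer parasites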
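System – NIH/3T3 host cells with β-galactosidase reporter T. cruzi · Doses – single 50 nL compound addition per well in DMSO · Reagent – 5000 T. cruzi trypomastigotes/well · Medium – Low-serum DMEM with 2% FBS · Timing – ≥90 h infection period, 3 h prior cell attachment · Evaluation – parasite load inhibition, % · Technique – GalScreen luminescence, 60 min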
HSF-1 act – HSF-1 activators, primary screen, NIH3T3-HGL cells, MG132 stress, luminescence, single point. NIH3T3-HGL HSF-1 luciferase reporter, 8 h; 100% = twice DMSO control signal. 300,000 compounds, 1.7% hits. activation, % at 9 µM. AID 504408, 2011;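 active means mean replicate activation of at least 50% with a set share of replicates each reaching 50%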;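 further: 0% = median of the neutral control wells and 100% = twice that signal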
Numbers without * were called inactive; · = not tested or not shown.

SMILES | HSF1 inhib | Lmaj promast | Hsp70 act | T cruzi repl | HSF-1 act
Cc1cccc(OCCOc2ccccc2C=C(C#N)C#N)c1 | 13 | 94* | 0 | -9 | 30
COc1ccc(OCc2nnc(SCC(=O)Nc3ccccc3F)o2)cc1 | 2 | · | · | -2 | 7
CC(C)CCN1C(=O)c2ccc(C(=O)Nc3ccccc3C(=O)O)cc2C1=O | -8 | · | · | -8 | -15
CC(=O)N1CCOc2ccc(S(=O)(=O)N3CCC(C(=O)NCc4ccccc4)CC3)cc21 | -3 | · | · | -6 | 5
CCOc1cc(/C=N/n2cnnc2)ccc1OCC(=O)Nc1ccccc1OC | -2 | 1 | 0 | 1 | 2
O=C(CSc1nnc(-c2ccncc2)o1)NCc1ccccc1 | 9 | 50* | 0 | -13 | -6
O=C(COC(=O)CNC(=O)c1cccs1)Nc1ccc(C(F)(F)F)cc1[N+](=O)[O-] | -1 | · | · | -2 | 3
C/C(=N\Nc1cccc2cccnc12)c1ccccn1 | 15 | 51* | 0 | 77* | 49
Cc1cc(C)n(CC(O)COc2ccc(Cl)cc2)n1 (centres undefined) | 25 | · | · | -2 | 50*
Cc1cc(C)c2ccc(NN)nc2c1O | -11 | 99* | 0 | 16 | -3
CC(C)Cc1ccc(CN2CCC(n3nccc3NC(=O)C3CCCC3)CC2)cc1 | -6 | · | · | 59* | 2
COc1ccc(Cl)cc1NC(=O)CSc1nc(Nc2ccccc2)nc(N2CCOCC2)n1 | 22 | · | · | 30 | 25
Cc1cccc(C(=O)OCC(=O)N2CCCC2=O)c1[N+](=O)[O-] | -6 | · | · | 2 | 0
CCN1C(=O)/C(=C/C2=Cc3ccccc3OC2C)SC1=S (centres undefined) | -9 | · | · | -8 | 9
N#C/C(=C\c1ccc(OCc2ccc(C(=O)O)cc2)cc1)C(=O)N1CCOCC1 | -51* | -4 | -1 | -9 | -51
CN(C(=O)c1ccco1)c1nc2c(s1)CCCC2 | 27 | -3 | 0 | -4 | 62*
COc1ccccc1CC(=O)NNS(=O)(=O)c1ccccc1[N+](=O)[O-] | 2 | -5 | 1 | -9 | 0
CN(C(=O)c1ccccc1)c1nc2ccccc2s1 | 29 | -2 | 0 | -15 | 65*
COc1cc2nc(SCc3ccc(C(F)(F)F)cc3)n(Cc3cccs3)c(=N)c2cc1OC | 3 | 7 | 0 | 27 | -11
COc1cccc(/C=N/NC(=O)Cn2nc(C)c([N+](=O)[O-])c2C)c1O | 1 | 82* | -1 | -8 | 3
Cc1nnc(SCC(=O)N(C2CCCCC2)C2CCS(=O)(=O)C2)n1N (centres undefined) | 1 | · | · | -11 | 11
C=CCN(c1ccccc1OC)S(=O)(=O)c1cccc(C(=O)OCC(=O)c2c[nH]c3ccccc23)c1 | 6 | 97* | 0 | 36 | 16
O=c1c2c3c(sc2ncn1/N=C/c1ccc([N+](=O)[O-])o1)CCCC3 | 177 | 96* | 0 | -29 | 266*
S=C(NCc1ccccc1)Nc1ccc(Cl)cc1 | 11 | 14 | 0 | -9 | 31
CN(C1=C(NC(=O)c2ccc(Cl)cc2)C(=O)c2ccccc2C1=O)c1ccccc1 | 11 | 64* | -1 | -5 | 7
Cc1ccc(/C=C2\SC(=S)N(CC(=O)Nc3cccnc3)C2=O)cc1 | 12 | -6 | 0 | -4 | 6
Cc1cc2ccccc2n1CCNC(=O)C(C)Oc1ccccc1 (centres undefined) | -1 | -2 | 0 | 63* | -6
